Source: ChEMBL document CHEMBL3259640 (J Med Chem, 2014)
Values after ≈ are worked out from the molar mass of the structure shown. Active and inactive are the calls of the source. The rule behind the calls is not given here.

Columns and labels:
Mus musculus [1] = experiment: Toxicity in BALB/c nu/nu mouse xenografted with human MDA-MB-231 cells assessed as body weight loss at 20 mg/kg, iv qd for 28 days; assay type: organism-based; design: dose 20 mg/kg, route intravenous; conditions: in vivo, 672 h
How it was run: (§1)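 Female BALB/c nu/nu mice, 5–8 weeks old, implanted subcutaneously in the right flank with 1 × 10⁷ MDA-MB-231 cells in matrigel. Treatment began at about 100 mm³ tumor volume; 5 mice per group. Dosing for 28 days: IV 20 mg/kg once daily or PO 150 mg/kg twice daily, in 5% DMSO/10% Cremophor in H₂O; vehicle controls included. Body weight and tumor size (caliper) recorded every 2 days.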

[2] = Growth inhibition of human RPTEC cells; assay type: cell-based
[3] = molecular target: RAF proto-oncogene serine/threonine-protein kinase (Homo sapiens, UniProt P04049); experiment: Inhibition of C-Raf (unknown origin) assessed as [33P] incorporation in substrate by TopCount microplate scintillation counting analysis
HeLa [4] = experiment: Growth inhibition of human HeLa cells; assay type: functional
HeLa [5] = experiment: Induction of apoptosis in human HeLa cells assessed as increase in cleaved caspase-3 level at 1 uM after 24 to 48 hrs by western blot analysis; assay type: functional, cell-based
How it was run: (§2)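 HeLa cells given 1.0 μM compound, DMSO, or paclitaxel 100 nM for 24 and 48 h. Lysates made in SDS sample buffer, run on SDS-PAGE and transferred to PVDF. Blots probed for cleaved caspase-3, cleaved PARP, Bcl-2, Mcl-1 and XIAP, with actin as loading control, and detected by HRP-linked ECL.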

[6] = molecular target: T1, Kinetochore protein NDC80 homolog (Homo sapiens) (UniProt O14777); experiment: Inhibition of Hec1/Nek2 interaction in human K562 cells assessed as induction of Nek2 degradation at 10 nM after 24 hrs by western blot analysis; assay type: cell-based
T1 sequence (whole entry): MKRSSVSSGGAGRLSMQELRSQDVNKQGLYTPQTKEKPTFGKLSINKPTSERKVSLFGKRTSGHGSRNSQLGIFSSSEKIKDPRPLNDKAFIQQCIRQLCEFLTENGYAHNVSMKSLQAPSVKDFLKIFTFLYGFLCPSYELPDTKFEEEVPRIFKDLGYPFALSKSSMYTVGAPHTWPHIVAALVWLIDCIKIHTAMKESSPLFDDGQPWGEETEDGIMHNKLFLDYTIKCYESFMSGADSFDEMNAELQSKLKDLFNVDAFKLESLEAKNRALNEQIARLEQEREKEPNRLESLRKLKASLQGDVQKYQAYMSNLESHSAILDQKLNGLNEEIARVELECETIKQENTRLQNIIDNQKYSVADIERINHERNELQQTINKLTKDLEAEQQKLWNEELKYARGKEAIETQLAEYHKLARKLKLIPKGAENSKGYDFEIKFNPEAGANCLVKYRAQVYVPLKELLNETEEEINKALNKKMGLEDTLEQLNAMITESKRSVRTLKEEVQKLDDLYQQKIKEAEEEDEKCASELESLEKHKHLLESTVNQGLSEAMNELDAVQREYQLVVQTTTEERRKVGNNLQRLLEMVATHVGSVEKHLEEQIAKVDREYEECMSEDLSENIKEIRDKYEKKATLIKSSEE
How it was run: (§3)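 K562 cells exposed to DMSO or to 10, 100 or 1000 nM for 24 h. Nek2 and Hec1 detected by western blot in SDS sample buffer lysates, with actin as loading control and ECL detection.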

MDA-MB-468 [7] = experiment: Growth inhibition of human MDA-MB-468 cells; assay type: functional
[8] = Growth inhibition of human PLC/PRF/5 cells; assay type: functional
[9] = molecular target: Hepatocyte growth factor receptor (Homo sapiens, UniProt P08581); experiment: Inhibition of MET (unknown origin) assessed as [33P] incorporation in substrate by TopCount microplate scintillation counting analysis
[10] = molecular target: Phosphatidylinositol 4,5-bisphosphate 3-kinase catalytic subunit alpha isoform (Homo sapiens, UniProt P42336); experiment: Inhibition of PI3K alpha (unknown origin) assessed as [33P] incorporation in substrate by TopCount microplate scintillation counting analysis
[11] = molecular target: Serine/threonine-protein kinase Nek2 (Homo sapiens, UniProt P51955); experiment: Inhibition of Nek2 (unknown origin)
HeLa [12] = experiment: Induction of apoptosis in human HeLa cells assessed as reduction in Bcl-2 protein expression at 1 uM after 24 to 48 hrs by western blot analysis; assay type: functional, cell-based; how it was run: as §2
[13] = molecular target: Serine/threonine-protein kinase Chk1 (Homo sapiens, UniProt O14757); experiment: Inhibition of CHK1 (unknown origin) assessed as [33P] incorporation in substrate by TopCount microplate scintillation counting analysis
MDA-MB-468 [14] = experiment: Induction of mitotic abnormalities in human MDA-MB-468 cells assessed as proportion of cells displaying chromosomal misalignment at 10 nM after 48 hrs by immunofluorescent staining based microscopy (reference value: 21.4%); assay type: functional
[15] = Growth inhibition of human HuH7 cells; assay type: functional; conditions: Huh-7
[16] = Half life in rat liver microsomes at 1 uM by LC-MS/MS analysis; assay type: ADME
MDA-MB-468 [17] = experiment: Induction of mitotic abnormalities in human MDA-MB-468 cells assessed as proportion of cells displaying multipolar spindles at 1000 nM after 48 hrs by immunofluorescent staining based microscopy (reference value: […]); assay type: functional
[18] = molecular target: Fibroblast growth factor receptor 1 (Homo sapiens, UniProt P11362); experiment: Inhibition of FGFR1 (unknown origin) assessed as [33P] incorporation in substrate by TopCount microplate scintillation counting analysis
MDA-MB-231 [19] = experiment: Antiproliferative activity against human MDA-MB-231 cells assessed as cell viability after 96 hrs by CellTiter96 assay; assay type: functional, cell-based; conditions: MDA-MB-231, 96 h
[20] = Growth inhibition of HUVEC; assay type: cell-based; conditions: human
[21] = Solubility of the compound in phosphate buffered saline containing 1% DMSO at pH 7.4 after 2 hrs by HPLC analysis; assay type: physicochemical
[22] = AUC in Sprague-Dawley rat at 2 mg/kg, iv compound formulated with 5% DMSO, 10% cremophor and 85% water by LC-MS/MS analysis; assay type: ADME, organism-based; design: dose 2 mg/kg, route intravenous; conditions: plasma
HCT-116 = experiment: Growth inhibition of human HCT116 cells; assay type: functional
Mus musculus [23] = experiment: Toxicity in BALB/c nu/nu mouse xenografted with human MDA-MB-231 cells assessed as body weight loss at 150 mg/kg, po bid for 28 days; assay type: organism-based; design: dose 150 mg/kg, route oral; conditions: in vivo, 672 h; how it was run: as §1
[24] = Growth inhibition of human Hep3B cells; assay type: functional, Hep 3B2
[25] = molecular target: T1, Kinetochore protein NDC80 homolog (Homo sapiens); experiment: Inhibition of Hec1/Nek2 interaction in human K562 cells assessed as induction of Nek2 degradation after 24 hrs by western blot analysis; assay type: cell-based; how it was run: as §3
[26] = molecular target: Epidermal growth factor receptor (Homo sapiens, UniProt P00533); experiment: Inhibition of EGFR (unknown origin) assessed as [33P] incorporation in substrate by TopCount microplate scintillation counting analysis
MDA-MB-468 [27] = experiment: Induction of mitotic abnormalities in human MDA-MB-468 cells assessed as increase in proportion of cells displaying multipolar spindles after 48 hrs by immunofluorescent staining based microscopy; assay type: functional, cell-based
MDA-MB-231 [28] = experiment: Growth inhibition of human MDA-MB-231 cells; assay type: functional

Chain of Hepatocyte growth factor receptor (P08581 whole entry, canonical isoform): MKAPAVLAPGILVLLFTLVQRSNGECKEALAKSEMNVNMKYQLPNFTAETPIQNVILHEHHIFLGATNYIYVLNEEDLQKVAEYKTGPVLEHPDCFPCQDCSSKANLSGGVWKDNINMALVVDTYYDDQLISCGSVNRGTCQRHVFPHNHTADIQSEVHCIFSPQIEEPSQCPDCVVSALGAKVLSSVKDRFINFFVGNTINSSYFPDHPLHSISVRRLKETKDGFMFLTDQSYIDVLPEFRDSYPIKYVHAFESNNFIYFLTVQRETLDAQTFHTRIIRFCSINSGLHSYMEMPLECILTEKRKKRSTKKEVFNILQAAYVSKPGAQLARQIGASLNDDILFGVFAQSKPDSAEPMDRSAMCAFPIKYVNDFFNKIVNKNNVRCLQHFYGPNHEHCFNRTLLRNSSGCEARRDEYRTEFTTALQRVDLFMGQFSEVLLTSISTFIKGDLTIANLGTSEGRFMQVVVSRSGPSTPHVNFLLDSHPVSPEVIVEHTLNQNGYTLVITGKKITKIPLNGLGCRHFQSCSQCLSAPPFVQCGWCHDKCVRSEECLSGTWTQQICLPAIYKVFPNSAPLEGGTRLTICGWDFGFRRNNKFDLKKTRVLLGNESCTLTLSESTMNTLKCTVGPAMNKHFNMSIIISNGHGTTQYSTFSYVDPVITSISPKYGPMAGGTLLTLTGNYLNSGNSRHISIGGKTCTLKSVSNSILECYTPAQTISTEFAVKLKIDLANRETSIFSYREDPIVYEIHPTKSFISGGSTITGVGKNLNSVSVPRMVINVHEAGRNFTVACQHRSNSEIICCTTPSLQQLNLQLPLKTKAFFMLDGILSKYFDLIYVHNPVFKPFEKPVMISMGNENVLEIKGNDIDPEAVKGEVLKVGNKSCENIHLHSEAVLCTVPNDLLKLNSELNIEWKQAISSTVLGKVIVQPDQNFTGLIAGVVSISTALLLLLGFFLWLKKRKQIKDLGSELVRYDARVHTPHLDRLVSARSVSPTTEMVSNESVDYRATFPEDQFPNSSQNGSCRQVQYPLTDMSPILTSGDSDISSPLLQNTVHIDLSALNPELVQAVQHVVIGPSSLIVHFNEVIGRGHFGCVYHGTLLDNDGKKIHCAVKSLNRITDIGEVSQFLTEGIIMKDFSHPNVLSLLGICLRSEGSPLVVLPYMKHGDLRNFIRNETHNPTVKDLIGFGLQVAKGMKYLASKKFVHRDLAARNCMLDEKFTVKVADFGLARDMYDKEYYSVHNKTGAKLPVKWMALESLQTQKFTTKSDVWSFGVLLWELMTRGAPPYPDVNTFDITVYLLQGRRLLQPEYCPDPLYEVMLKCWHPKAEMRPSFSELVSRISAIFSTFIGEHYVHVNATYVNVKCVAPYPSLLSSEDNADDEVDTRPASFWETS
Chain of Serine/threonine-protein kinase Chk1 (O14757 whole entry): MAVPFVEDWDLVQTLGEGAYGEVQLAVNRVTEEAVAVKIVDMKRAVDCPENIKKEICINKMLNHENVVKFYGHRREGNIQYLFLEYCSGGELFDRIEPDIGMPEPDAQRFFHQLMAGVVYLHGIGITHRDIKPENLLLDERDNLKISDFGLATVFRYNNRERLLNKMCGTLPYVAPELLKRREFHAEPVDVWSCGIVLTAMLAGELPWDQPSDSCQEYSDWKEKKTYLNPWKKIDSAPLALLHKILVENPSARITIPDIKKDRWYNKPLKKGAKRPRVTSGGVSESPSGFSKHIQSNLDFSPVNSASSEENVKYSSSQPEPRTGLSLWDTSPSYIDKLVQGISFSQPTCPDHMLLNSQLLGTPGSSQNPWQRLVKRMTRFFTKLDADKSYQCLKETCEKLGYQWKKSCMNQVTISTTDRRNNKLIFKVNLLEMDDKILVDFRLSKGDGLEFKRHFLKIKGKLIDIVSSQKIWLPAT
Chain of Serine/threonine-protein kinase Nek2 (P51955 whole entry): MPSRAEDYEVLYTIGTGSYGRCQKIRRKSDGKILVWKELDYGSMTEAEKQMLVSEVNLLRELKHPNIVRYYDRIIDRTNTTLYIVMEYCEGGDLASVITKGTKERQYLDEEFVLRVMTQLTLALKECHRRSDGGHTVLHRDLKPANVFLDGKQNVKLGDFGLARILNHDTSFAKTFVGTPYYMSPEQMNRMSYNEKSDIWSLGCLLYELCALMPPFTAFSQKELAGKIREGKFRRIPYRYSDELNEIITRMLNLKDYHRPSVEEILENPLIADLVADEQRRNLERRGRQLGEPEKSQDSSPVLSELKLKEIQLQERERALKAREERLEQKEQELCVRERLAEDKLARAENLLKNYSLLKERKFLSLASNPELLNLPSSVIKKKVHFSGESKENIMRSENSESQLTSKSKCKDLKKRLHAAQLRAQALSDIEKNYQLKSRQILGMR
Chain of RAF proto-oncogene serine/threonine-protein kinase (P04049 whole entry): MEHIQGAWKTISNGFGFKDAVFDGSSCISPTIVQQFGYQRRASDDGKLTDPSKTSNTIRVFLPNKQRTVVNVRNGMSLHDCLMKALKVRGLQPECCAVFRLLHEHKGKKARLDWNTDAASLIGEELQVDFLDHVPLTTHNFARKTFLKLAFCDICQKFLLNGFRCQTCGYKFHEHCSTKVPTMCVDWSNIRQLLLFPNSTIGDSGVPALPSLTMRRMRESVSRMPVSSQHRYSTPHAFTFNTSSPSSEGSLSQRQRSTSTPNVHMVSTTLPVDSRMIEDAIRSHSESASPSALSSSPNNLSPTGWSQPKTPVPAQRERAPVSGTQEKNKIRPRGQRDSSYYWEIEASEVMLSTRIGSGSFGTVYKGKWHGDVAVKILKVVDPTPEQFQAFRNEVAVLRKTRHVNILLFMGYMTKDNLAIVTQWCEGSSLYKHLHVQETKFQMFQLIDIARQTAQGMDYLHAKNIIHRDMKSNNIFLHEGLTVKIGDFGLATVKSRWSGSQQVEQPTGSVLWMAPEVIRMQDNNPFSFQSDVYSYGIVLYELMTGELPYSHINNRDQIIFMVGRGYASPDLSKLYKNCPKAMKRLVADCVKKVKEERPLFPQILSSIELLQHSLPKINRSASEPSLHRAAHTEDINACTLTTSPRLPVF
Chain of Fibroblast growth factor receptor 1 (P11362 whole entry): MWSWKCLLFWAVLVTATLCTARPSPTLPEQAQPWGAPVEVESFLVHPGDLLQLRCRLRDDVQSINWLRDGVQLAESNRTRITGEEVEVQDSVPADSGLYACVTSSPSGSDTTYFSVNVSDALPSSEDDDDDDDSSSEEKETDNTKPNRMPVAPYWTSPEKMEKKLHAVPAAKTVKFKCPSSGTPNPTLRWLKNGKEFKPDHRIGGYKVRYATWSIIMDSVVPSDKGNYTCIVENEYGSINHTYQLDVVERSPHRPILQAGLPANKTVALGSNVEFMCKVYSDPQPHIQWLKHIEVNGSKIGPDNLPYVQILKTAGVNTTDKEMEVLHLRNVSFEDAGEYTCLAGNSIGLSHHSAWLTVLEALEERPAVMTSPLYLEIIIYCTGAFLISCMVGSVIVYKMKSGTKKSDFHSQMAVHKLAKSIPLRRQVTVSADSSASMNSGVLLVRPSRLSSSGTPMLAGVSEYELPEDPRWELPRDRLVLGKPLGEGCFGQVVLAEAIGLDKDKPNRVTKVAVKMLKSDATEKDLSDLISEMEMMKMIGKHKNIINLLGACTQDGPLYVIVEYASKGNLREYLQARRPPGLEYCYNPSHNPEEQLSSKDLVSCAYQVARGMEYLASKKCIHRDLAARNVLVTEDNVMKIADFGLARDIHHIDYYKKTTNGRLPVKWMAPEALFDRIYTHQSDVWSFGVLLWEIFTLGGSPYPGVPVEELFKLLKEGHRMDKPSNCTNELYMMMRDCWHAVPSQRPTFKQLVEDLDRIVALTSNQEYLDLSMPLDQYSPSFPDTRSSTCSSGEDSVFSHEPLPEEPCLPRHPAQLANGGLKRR
Chain of Phosphatidylinositol 4,5-bisphosphate 3-kinase catalytic subunit alpha isoform (P42336 whole entry, canonical isoform): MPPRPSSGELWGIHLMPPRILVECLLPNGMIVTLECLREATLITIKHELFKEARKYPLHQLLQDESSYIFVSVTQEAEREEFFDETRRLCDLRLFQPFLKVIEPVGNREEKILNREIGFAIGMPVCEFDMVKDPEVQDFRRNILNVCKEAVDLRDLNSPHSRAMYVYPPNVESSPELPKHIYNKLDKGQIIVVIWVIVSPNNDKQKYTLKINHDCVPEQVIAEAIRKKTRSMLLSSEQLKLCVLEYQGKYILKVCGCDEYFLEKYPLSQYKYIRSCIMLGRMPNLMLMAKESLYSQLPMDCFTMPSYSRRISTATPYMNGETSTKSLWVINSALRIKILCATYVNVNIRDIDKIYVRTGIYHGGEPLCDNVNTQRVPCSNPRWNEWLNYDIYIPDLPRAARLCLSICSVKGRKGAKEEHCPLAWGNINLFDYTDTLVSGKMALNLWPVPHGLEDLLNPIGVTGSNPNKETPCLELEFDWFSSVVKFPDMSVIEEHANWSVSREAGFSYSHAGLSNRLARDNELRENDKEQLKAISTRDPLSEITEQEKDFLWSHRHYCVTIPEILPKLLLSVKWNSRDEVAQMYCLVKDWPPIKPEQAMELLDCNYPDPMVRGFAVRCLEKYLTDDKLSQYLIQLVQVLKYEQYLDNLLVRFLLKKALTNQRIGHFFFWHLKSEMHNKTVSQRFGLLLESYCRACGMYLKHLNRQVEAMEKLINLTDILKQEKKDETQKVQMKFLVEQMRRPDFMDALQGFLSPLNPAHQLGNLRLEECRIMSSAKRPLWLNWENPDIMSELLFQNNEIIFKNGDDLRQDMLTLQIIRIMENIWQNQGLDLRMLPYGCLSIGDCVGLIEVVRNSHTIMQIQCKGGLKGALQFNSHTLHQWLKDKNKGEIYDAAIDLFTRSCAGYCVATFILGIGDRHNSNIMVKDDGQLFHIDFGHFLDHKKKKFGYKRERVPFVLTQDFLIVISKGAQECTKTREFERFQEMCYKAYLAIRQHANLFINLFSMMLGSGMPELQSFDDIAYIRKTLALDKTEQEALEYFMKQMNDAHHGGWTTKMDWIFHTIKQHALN

- IC50 [3]: > 10000 nM
- GI50 (HeLa [4]): 22.8 nM
- Activity [6]: inactive
- GI50 (MDA-MB-468 [7]): 29.6 nM
- IC50 [9]: > 10000 nM
- IC50 [10]: > 10000 nM
- IC50 [11]: > 10000 nM
- IC50 [13]: > 10000 nM
- half-life at 1 µM [16]: 5.67 h
- IC50 [18]: > 10000 nM
- IC50 (MDA-MB-231 [19]): 20 nM
- solubility kinetic at 2 h [21]: 0.19 µM (≈ 0.0854 µg/mL)
- AUC [22]: 64.9 µM·h
- GI50 (HCT-116): 34.1 nM
- Activity [25]: Dose-dependent effect
- IC50 [26]: > 10000 nM
- GI50 (MDA-MB-231 [28]): 39.8 nM
SMILES: COc1ccc(Oc2cc(C)c(-c3csc(NC(=O)c4ccnc(F)c4)n3)c(C)c2)cc1
- Activity (Mus musculus [1]): < 5%
- GI50 [2]: > 9000 nM
- Activity (HeLa [5]): Active
- GI50 [8]: 79.6 nM
- inhibition (HeLa [12]): Active
- Activity (MDA-MB-468 [14]): 23.9%
- GI50 [15]: 79.6 nM
- Activity (MDA-MB-468 [17]): 46.7%
- GI50 [20]: > 9000 nM
- Activity (Mus musculus [23]): < 5%
- GI50 [24]: 68.3 nM
- Activity (MDA-MB-468 [27]): Dose-dependent effect
